INS-1E ATP HTS: INS-1E beta cell protection from cytokine death; INS-1E cytokine-induced death, ATP luminescence, 48 h; normalised: neutral wells 0, positive control 100; protection from cytokine-induced ATP loss, % at 10 µM; 20,000 tested, 0.1% active;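 active = mean replicate protection from cytokine-induced ATP loss at least 50% and at least 75% of replicates each reaching 50%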
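Assay system: INS-1E rat insulinoma cells. Amount: 8000 cells per well. Medium: phenol-red-free RPMI with 5% fetal bovine serum. Reagent: IL-1β, TNF-α and IFN-γ cytokine mix. Doses: one compound concentration, pin transfer. Schedule: 48 h co-treatment, 10 min post-lysis read. Detection: CellTiter-Glo luminescence measuring cellular ATP.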
T cruzi intra: intracellular Trypanosoma cruzi inhibition | AID 651903 | 22,000 tested, 4.9% active | activity score (inhibition), % at 5.01 µM | intracellular Trypanosoma cruzi in host cells, plate reader; in the data active = activity score above about 55%;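 note: parasites and compound incubated about four days before reading; 0% = median of neutral control wells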
A1 apoptosis 2: blocks A1, raising caspase activity; MEF A1-2A-BIM cells, caspase-Glo luminescence, 3 h; percent of clofoctol response, DMSO zero; caspase activation, % (test concentration not listed); 24,000 tested, under 10 active; AID 2465; in the data active = caspase activation above about 5.9%
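Material: A1-2A-BIM-expressing MEF cells. Buffer or medium: RPMI-1640 plus 10% FBS. Incubation: cells settled overnight, compound exposure 3 h at 37 °C, 5% CO2. Signal: Caspase-Glo 3/7 luminescence, 1 h at room temperature.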
Active calls of the source: *. This is one part of a sample in which hits are shown more often than they occur.

For Cc1ccc(F)cc1S(=O)(=O)N[C@@H]1CCN(Cc2ccc3c(c2)OCO3)C1 the results were A1 apoptosis 2 -1.
C[C@H](CO)N1C[C@H](C)[C@H](CN(C)C(=O)Nc2ccccc2)Oc2ncc(-c3cccc(C(F)(F)F)c3)cc2C1=O was read as T cruzi intra 64* and A1 apoptosis 2 -1.
For C[C@H](CO)N1C[C@H](C)[C@@H](CN(C)Cc2ccncc2)Oc2c(NC(=O)c3ccncc3)cccc2C1=O the results were INS-1E ATP HTS -1, T cruzi intra -34 and A1 apoptosis 2 -1.
For C[C@@H]1CN([C@H](C)CO)C(=O)Cc2cc(NC(=O)Nc3cccc4ccccc34)ccc2O[C@H]1CN(C)Cc1ccc(Oc2ccccc2)cc1 the results were INS-1E ATP HTS -10 and T cruzi intra 57*.
Screening COC(=O)CCCCCCC(=O)N/N=C/c1cccc(Oc2ccccc2)c1 returned INS-1E ATP HTS 3 and T cruzi intra -6.
CC1=C(C/C=N/NC(=O)CCCCCC(=O)O)C(C)(C)CCC1 was read as INS-1E ATP HTS -10 and T cruzi intra -11.
For Cc1ccc(S(=O)(=O)Nc2ccc3c(c2)C(=O)N([C@@H](C)CO)C[C@@H](C)[C@@H](CN(C)Cc2ccc(C(F)(F)F)cc2)OCCCC[C@H](C)O3)cc1 the results were A1 apoptosis 2 -1.
C[C@@H]1CN([C@H](C)CO)C(=O)Cc2cc(NC(=O)Nc3ccc(C(F)(F)F)cc3)ccc2O[C@@H]1CN(C)CC1CCCCC1 was read as INS-1E ATP HTS -73 and T cruzi intra 62*.
For C[C@@H]1CCCCO[C@@H](CN(C)Cc2ccncc2)[C@@H](C)CN([C@@H](C)CO)C(=O)c2cc(NC(=O)c3ccccc3)ccc2O1 the results were A1 apoptosis 2 0.
Cc1cc(C(=O)Nc2cccc3c2O[C@H](CN(C)Cc2ccc(C(=O)Nc4ccccc4N)cc2)[C@@H](C)CN([C@@H](C)CO)C3=O)n(C)n1 was read as INS-1E ATP HTS 0 and T cruzi intra 46.
For COc1ccc([Si](C)(C)[C@@H]2[C@@H](CCO)O[C@]3(C(=O)N(C)c4ccccc43)[C@H]2C)cc1 the results were A1 apoptosis 2 2.
For C[C@@H]1CN([C@H](C)CO)C(=O)c2cccc(NC(=O)c3nc4ccccc4s3)c2O[C@H]1CN(C)Cc1ccc(C(F)(F)F)cc1 the results were INS-1E ATP HTS -60 and T cruzi intra 62*.
For COC(=O)CCCCCCC(=O)N/N=C/c1ccc(CO)o1 the results were INS-1E ATP HTS 2, T cruzi intra 3 and A1 apoptosis 2 0.
Screening C[C@@H]1CCCCO[C@@H](CN(C)CC2CCCCC2)[C@@H](C)CN([C@H](C)CO)C(=O)c2cc(NC(=O)Nc3ccc(F)cc3)ccc2O1 returned INS-1E ATP HTS -15 and T cruzi intra 71*.
Screening C[C@@H]1CN([C@@H](C)CO)C(=O)c2cc(NC(=O)Nc3ccc(C(F)(F)F)cc3)ccc2O[C@H]1CN(C)Cc1ccc(-c2ccccc2)cc1 returned INS-1E ATP HTS -45, T cruzi intra 2 and A1 apoptosis 2 0.
Cc1ncc(CO)c(/C=N/NC(=O)CCCCCC(=O)O)c1O was read as INS-1E ATP HTS 0, T cruzi intra -18 and A1 apoptosis 2 1.
`C[C@@H]1CN([C@H](C)CO)C(=O)c2cccc(NC(=O)CCCCCC(=O)Nc3ccccc3N)c2O[C@@H]1CN(C)Cc1ccccc1` gave INS-1E ATP HTS 1 and T cruzi intra -32.
C[C@H](CO)N1C[C@H](C)[C@@H](CN(C)C(=O)Nc2ccc(F)cc2)Oc2c(NC(=O)Nc3ccc(C(F)(F)F)cc3)cccc2C1=O was read as INS-1E ATP HTS -8, T cruzi intra 5 and A1 apoptosis 2 0.
C[C@@H]1CN([C@H](C)CO)C(=O)c2cccc(NC(=O)Nc3ccc(C(F)(F)F)cc3)c2O[C@H]1CN(C)C(=O)Nc1ccc2c(c1)OCO2 was read as INS-1E ATP HTS -56, T cruzi intra 66* and A1 apoptosis 2 0.
Screening COc1ccc(/C=N/NC(=O)CCCCCCC(=O)Nc2ccccc2O)cc1OC returned INS-1E ATP HTS 1, T cruzi intra 5 and A1 apoptosis 2 -1.
Cc1ccc(S(=O)(=O)Nc2ccc3c(c2)CC(=O)N([C@H](C)CO)C[C@H](C)[C@@H](CN(C)Cc2ccc(Oc4ccccc4)cc2)O3)cc1 was read as A1 apoptosis 2 -2.
C[C@H](CO)N1C[C@H](C)[C@H](CN(C)Cc2ccc(C(=O)O)cc2)Oc2ccc(NC(=O)C3CC3)cc2C1=O was read as INS-1E ATP HTS 7, T cruzi intra -24 and A1 apoptosis 2 1.
`Cc1ccc(S(=O)(=O)N(C)C[C@H]2Oc3ccc(NS(=O)(=O)c4ccc(Cl)cc4)cc3C(=O)N([C@@H](C)CO)C[C@@H]2C)cc1` gave INS-1E ATP HTS 4 and T cruzi intra 8.
